For 33 compounds, IC50 and Activity results are on record in ChEMBL document CHEMBL1153959, “QSAR analysis of pyrazolidine-3,5-diones derivatives as Dyrk1A inhibitors” (Bioorg Med Chem Lett, 2009).

In experiment [1] the target is Dual specificity tyrosine-phosphorylation-regulated kinase 1A (Mus musculus) (UniProt Q61214). Put plainly: Inhibition of Dyrk1 autophosphorylation.
For experiment [2], the target named is Cyclin-dependent kinase 5/CDK5 activator 1 (Homo sapiens) (UniProt Q00535+Q15078). Put plainly: Inhibition of human CDK5/p35 at 10 uM. The experiment is classed as protein-complex assay. Also noted: scale not given: the % may be the effect or the level left. In short, it runs like this: (§1)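 Each human kinase was assayed with ATP at that kinase's own Km value. Activity was expressed as a percentage of control incubations run without inhibitor. Values are means of duplicate determinations with SD.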

The target of experiment [3] is Dual specificity protein kinase CLK3 (Homo sapiens) (UniProt P49761). Put plainly: Inhibition of human CLK3 at 10 uM. Also noted: scale not given: the % may be the effect or the level left. In short, it runs like this:
as §1

Experiment [4] deals with T1, Dual specificity tyrosine-phosphorylation-regulated kinase 2 (Homo sapiens) (UniProt Q92630).
T1 sequence (whole entry): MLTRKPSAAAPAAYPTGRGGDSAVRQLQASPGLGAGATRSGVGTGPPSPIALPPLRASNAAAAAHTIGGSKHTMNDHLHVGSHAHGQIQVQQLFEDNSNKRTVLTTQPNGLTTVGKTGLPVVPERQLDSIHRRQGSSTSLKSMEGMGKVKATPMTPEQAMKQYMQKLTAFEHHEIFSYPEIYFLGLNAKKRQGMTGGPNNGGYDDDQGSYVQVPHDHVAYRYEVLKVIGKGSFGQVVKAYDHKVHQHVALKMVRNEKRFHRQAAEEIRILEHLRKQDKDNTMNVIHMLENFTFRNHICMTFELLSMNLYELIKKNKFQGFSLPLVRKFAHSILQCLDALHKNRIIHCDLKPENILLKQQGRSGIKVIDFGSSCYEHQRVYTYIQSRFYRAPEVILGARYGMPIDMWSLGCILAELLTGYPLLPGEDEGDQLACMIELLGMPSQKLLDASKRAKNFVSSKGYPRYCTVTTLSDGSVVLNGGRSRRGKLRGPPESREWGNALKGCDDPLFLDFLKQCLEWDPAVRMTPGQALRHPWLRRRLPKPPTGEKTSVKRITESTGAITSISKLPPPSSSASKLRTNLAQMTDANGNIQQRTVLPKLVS
Put plainly: Inhibition of human DYRK2 at 10 uM. Further details: scale not given: the % may be the effect or the level left. The procedure, abridged: as §1

In experiment [5] the target is Glycogen synthase kinase-3 beta (Homo sapiens) (UniProt P49841). Put plainly: Inhibition of human GSK3-beta at 10 uM. Further details: scale not given: the % may be the effect or the level left. In short, it runs like this:
as §1

The target of experiment [6] is Mitogen-activated protein kinase 10 (Homo sapiens) (UniProt P53779). Put plainly: Inhibition of human JNK3 at 10 uM. Further details: scale not given: the % may be the effect or the level left. The procedure, abridged:
as §1

Experiment [7] deals with MAP kinase-activated protein kinase 2 (Homo sapiens) (UniProt P49137). Put plainly: Inhibition of human MAPK2 at 10 uM. Also noted: scale not given: the % may be the effect or the level left. In short, it runs like this: as §1
The species entered for a further experiment is Homo sapiens. Put plainly: Inhibition of human PKA at 10 uM. Also noted: scale not given: the % may be the effect or the level left. The procedure, abridged:
as §1

For experiment [8], the target named is Protein kinase C alpha type (Homo sapiens) (UniProt P17252). Put plainly: Inhibition of human PKCalpha at 10 uM. Further details: scale not given: the % may be the effect or the level left. The procedure, abridged: as §1

pIC50: −log10 of the molar value. Bounds are passed on as bounds.

Chain of MAP kinase-activated protein kinase 2 (Homo sapiens) (P49137 whole entry, looked up): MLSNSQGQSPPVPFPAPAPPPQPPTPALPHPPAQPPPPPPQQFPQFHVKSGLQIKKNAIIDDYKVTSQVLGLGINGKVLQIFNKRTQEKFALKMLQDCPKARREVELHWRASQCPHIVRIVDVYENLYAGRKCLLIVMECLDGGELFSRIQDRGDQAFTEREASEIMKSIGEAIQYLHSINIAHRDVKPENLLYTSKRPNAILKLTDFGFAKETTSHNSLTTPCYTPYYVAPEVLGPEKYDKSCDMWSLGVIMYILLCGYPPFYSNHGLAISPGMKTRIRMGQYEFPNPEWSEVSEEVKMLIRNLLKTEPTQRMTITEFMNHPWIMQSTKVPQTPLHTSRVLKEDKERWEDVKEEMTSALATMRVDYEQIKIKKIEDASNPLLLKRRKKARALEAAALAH
Chain of Glycogen synthase kinase-3 beta (Homo sapiens) (P49841 whole entry, looked up): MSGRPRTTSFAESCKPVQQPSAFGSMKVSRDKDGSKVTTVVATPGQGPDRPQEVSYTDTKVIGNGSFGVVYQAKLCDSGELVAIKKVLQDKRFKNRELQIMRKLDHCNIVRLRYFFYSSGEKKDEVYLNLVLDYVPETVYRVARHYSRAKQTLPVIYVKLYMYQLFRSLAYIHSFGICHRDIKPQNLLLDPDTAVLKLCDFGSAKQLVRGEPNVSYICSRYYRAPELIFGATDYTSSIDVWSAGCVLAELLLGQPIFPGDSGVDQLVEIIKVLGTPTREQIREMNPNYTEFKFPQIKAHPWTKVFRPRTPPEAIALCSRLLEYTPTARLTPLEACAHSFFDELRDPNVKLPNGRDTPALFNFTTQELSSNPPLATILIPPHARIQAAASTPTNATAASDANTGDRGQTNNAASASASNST
Chain of Cyclin-dependent kinase 5/CDK5 activator 1 (Homo sapiens) (Q00535 whole entry): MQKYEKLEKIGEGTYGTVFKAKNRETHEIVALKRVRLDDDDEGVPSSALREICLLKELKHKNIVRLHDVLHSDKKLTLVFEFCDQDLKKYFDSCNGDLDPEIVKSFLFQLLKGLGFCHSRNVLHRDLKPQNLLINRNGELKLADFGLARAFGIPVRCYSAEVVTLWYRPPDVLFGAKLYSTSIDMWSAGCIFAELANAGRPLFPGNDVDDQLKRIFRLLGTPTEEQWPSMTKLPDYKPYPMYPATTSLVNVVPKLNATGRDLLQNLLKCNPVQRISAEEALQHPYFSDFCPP
Chain of Cyclin-dependent kinase 5/CDK5 activator 1 (Homo sapiens) (Q15078 99-307 partner limits assumed): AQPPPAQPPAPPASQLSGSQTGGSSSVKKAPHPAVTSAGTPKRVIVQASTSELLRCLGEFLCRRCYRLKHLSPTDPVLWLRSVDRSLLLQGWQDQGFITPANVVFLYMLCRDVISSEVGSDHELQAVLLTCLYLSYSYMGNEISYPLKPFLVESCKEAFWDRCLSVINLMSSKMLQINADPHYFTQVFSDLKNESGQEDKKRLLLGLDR
Chain of Dual specificity protein kinase CLK3 (Homo sapiens) (P49761 whole entry, looked up): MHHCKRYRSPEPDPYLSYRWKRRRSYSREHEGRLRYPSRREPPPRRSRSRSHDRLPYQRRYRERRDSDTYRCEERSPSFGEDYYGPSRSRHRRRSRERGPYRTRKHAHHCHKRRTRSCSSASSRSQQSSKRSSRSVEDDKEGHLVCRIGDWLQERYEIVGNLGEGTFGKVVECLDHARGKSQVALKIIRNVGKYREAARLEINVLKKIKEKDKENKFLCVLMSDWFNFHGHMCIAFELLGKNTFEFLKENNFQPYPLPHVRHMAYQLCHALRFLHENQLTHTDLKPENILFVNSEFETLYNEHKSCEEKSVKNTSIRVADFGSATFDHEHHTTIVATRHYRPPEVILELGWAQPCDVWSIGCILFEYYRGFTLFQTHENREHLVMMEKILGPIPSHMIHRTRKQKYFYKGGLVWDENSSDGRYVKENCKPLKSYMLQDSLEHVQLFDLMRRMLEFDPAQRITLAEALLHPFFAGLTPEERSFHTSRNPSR
Chain of Mitogen-activated protein kinase 10 (Homo sapiens) (P53779 whole entry): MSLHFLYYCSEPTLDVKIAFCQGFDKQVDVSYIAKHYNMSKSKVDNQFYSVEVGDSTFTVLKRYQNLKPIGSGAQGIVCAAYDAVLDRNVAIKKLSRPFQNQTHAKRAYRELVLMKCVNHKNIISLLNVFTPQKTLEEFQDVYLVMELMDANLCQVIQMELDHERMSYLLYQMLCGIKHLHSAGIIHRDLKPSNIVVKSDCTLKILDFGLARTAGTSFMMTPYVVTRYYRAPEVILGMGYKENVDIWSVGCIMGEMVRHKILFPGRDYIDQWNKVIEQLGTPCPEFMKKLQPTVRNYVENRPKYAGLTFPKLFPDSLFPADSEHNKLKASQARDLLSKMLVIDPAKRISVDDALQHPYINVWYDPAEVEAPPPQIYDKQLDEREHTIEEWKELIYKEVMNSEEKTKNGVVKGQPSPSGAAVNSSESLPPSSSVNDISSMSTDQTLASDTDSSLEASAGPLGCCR

`COc1ccc(/C=C2\C(=O)NN(c3ccc(Cl)c(Cl)c3)C2=O)cc1O` had a pIC50 in experiment [1] of under 4.30.

With `O=C1NN(c2ccc(Cl)c(Cl)c2)C(=O)/C1=C/c1cccc(Cl)c1Cl`, in [1], the pIC50 was 4.82.

Take `COc1ccc(N2NC(=O)/C(=C\c3ccc(OC)c(O)c3)C2=O)cc1`: the pIC50 in [1] was under 4.30.

As to `COc1cc(/C=C2\C(=O)NN(c3ccc(Cl)c(Cl)c3)C2=O)cc(OC)c1`, the pIC50 in [1] is 4.70.

Turning to `O=C1NN(c2ccc(Cl)c(Cl)c2)C(=O)/C1=C/c1ccc(Cl)cc1`, the pIC50 in experiment [1] was 4.70.

The compound `O=C1NN(c2ccc(Cl)c(Cl)c2)C(=O)/C1=C/c1cc(O)cc(O)c1` gave a negative-log IC50 (pIC50) in experiment [1] of under 4.30.

In experiment [1], `COc1ccccc1/C=C1\C(=O)NN(c2ccc(C#N)cc2)C1=O` had a pIC50 of 4.40.

Consider `O=C1NN(c2ccc(Cl)c(Cl)c2)C(=O)/C1=C/c1ccc(F)c(F)c1`, for which, in experiment [1], the pIC50 was 5.30.

As to `COc1ccc(N2NC(=O)/C(=C\c3cccc(OC)c3)C2=O)cc1`, the negative logarithm of the IC50 (pIC50) in experiment [1] was under 4.30.

`COc1cccc(/C=C2\C(=O)NN(c3ccc(Cl)c(Cl)c3)C2=O)c1` showed a pIC50 in experiment [1] of under 4.30.

Turning to `COc1cc(/C=C2\C(=O)NN(c3ccc(Cl)c(Cl)c3)C2=O)ccc1O`, in experiment [1], the pIC50 was 5.60.

In experiment [1], `O=C1NN(c2ccc(Cl)c(Cl)c2)C(=O)/C1=C/c1c(Cl)cccc1Cl` showed a pIC50 of under 4.30.

Turning to `COc1ccc(N2NC(=O)/C(=C\c3ccccc3OC)C2=O)cc1`, the pIC50 in experiment [1] was under 4.30.

Take `COc1ccccc1/C=C1\C(=O)NN(c2ccc(F)cc2)C1=O`: the pIC50 in [1] was under 4.30.

Turning to `COc1ccc(N2NC(=O)/C(=C\c3ccccc3F)C2=O)cc1`, in [1], the pIC50 is under 4.30.

Take `O=C1NN(c2ccc(Cl)c(Cl)c2)C(=O)/C1=C/c1ccc(O)c([N+](=O)[O-])c1`: the Activity in [2] was found to be 91%; in [3], 75%; in experiment [4] it was 17%; in experiment [5] it was 102%; in experiment [6] it was 94%; in [7] it was 105%. In addition, the Activity turned out to be 72% in the experiment listed under Homo sapiens and 82% in experiment [8]. Further, the pIC50 in experiment [1] was 6.22.

Compound `COc1ccc(N2NC(=O)/C(=C\c3ccc(O)c(OC)c3)C2=O)cc1` had a pIC50 in experiment [1] of 5.92.

Take `COc1ccc(/C=C2\C(=O)NN(c3ccc(Cl)c(Cl)c3)C2=O)cc1OC`: in experiment [1], the pIC50 was under 4.30.

The compound `O=C1NN(c2ccc(Cl)c(Cl)c2)C(=O)/C1=C/c1ccccc1Cl` had a pIC50 in [1] of 4.70.

With `COc1ccc(/C=C2\C(=O)NN(c3ccc(Cl)c(Cl)c3)C2=O)c(OC)c1`, the pIC50 in [1] is under 4.30.

In experiment [1], `O=C1NN(c2ccc(Cl)c(Cl)c2)C(=O)/C1=C/c1ccccc1F` showed a pIC50 of under 4.30.

Consider `COc1ccc(N2NC(=O)/C(=C\c3cc(O)cc(O)c3)C2=O)cc1`, for which the pIC50 in [1] is under 4.30.

`COc1ccc(N2NC(=O)/C(=C\c3cc(OC)cc(OC)c3)C2=O)cc1` showed a pIC50 in [1] of under 4.30.

In turn, `O=C1NN(c2ccc(Cl)c(Cl)c2)C(=O)/C1=C/c1ccccc1` showed a pIC50 in experiment [1] of under 4.30.

As for `COc1ccccc1/C=C1\C(=O)NN(c2ccc(Cl)c(Cl)c2)C1=O`, in [1], the pIC50 is under 4.30.

In turn, `COc1ccc(N2NC(=O)/C(=C\c3cccc(Cl)c3Cl)C2=O)cc1` gave a pIC50 in experiment [1] of under 4.30.

In experiment [1], `COc1ccc(/C=C2\C(=O)NN(c3ccc(Cl)c(Cl)c3)C2=O)cc1` had a pIC50 of under 4.30.

In experiment [1], `COc1cc(/C=C2\C(=O)NN(c3ccc(Cl)c(Cl)c3)C2=O)cc(OC)c1O` showed a pIC50 of under 4.30.

In experiment [1], `O=C1NN(c2ccc(Cl)c(Cl)c2)C(=O)/C1=C/c1ccc(O)cc1` gave a pIC50 of 5.60.

Consider `O=C1NN(c2ccc(Cl)c(Cl)c2)C(=O)/C1=C/c1ccccc1[N+](=O)[O-]`, for which, in experiment [1], the pIC50 is under 4.30.

In the case of `COc1ccc(N2NC(=O)/C(=C\c3cc(OC)c(O)c(OC)c3)C2=O)cc1`, the pIC50 in [1] was under 4.30.

For `COc1cc(/C=C2\C(=O)NN(c3ccc(C#N)cc3)C2=O)ccc1O`, the Activity in experiment [2] is 104%; in experiment [3] it was 93%; in experiment [4] it was 78%; in experiment [5], 76%; in experiment [6], 93%; in experiment [7] it was 110%. For the same compound, the values for the Activity (in the experiment filed under Homo sapiens; in experiment [8]) were 69% and 77%, respectively. Besides, the pIC50 in experiment [1] was 6.22.

For the compound `COc1ccc(/C=C2\C(=O)NN(c3ccc(C#N)cc3)C2=O)cc1O`, the pIC50 in experiment [1] is under 4.30.

The pIC50 is the IC50 on a negative log10 scale, so that one unit is a factor of ten.
